This note sets out measurements from ChEMBL document CHEMBL1137442, “Synthesis and anticonvulsant evaluation of 4-(4-alkoxylphenyl)-3-ethyl-4H-1,2,4-triazoles as open-chain analogues of 7-alkoxyl-4,5-dihydro[1,2,4]triazolo[4,3-a]quinolines” (Bioorg Med Chem, 2007).

Active and inactive are the calls of the source.

The species entered for series [1] is Mus musculus. Put plainly: Protective index, ratio of TD50 for C57B/6 mouse by rotarod test to ED50 for C57B/6 mouse by MES test. The format is functional. A general note: Falling from the rotarod earlier than controls is read as motor impairment.
Series [2] is described as follows: Neurotoxicity in ip dosed C57B/6 mouse after 30 mins by rotarod test. As to conditions: in vivo. The class given is toxicity, organism-based. In a few lines:
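Mice, groups of 10, given a range of ip doses to define 10–90% minimal neurotoxicity. At 30 min after dosing, each mouse was placed on a 1-in. knurled rod rotating at 6 rpm for 1 min. Neurotoxicity meant failure to keep equilibrium in each of three trials.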

Series [3] deals with Mus musculus. Put plainly: Anticonvulsant activity against MES-induced seizure in ip dosed C57B/6 mouse by MES test. The format is functional. The conditions noted are these: C57B/6, ip. In a few lines: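 Mice, groups of 10, given a range of intraperitoneal doses until at least three points fell within 10–90% protection. MES was tested 30 min after dosing, with current applied via corneal electrodes for 0.2 s. Protection was defined as abolition of the hind-leg tonic maximal extension.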

For series [4], the species on record is Mus musculus. Put plainly: Anticonvulsant activity against 3-mercaptopropionic acid-induced seizure in C57B/6 mouse. The class given is functional. The method in brief: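 3-Mercaptopropionic acid 40 mg/kg in saline was injected sc 1 h after test treatment. Convulsion latency and duration, plus lethality latency and percentage, were recorded over 1 h. ED50 was the dose preventing tonic convulsions in 50% of treated animals.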

The species named for series [5] is Mus musculus. The series can be described thus: Anticonvulsant activity against pentylenetetrazole-induced seizure in C57B/6 mouse. The class given is functional. The method in brief: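 Pentylenetetrazole 85 mg/kg sc, a dose giving 100% convulsions, was given 30 min after test treatment. Latency and duration of convulsions, plus latency and percentage of lethality, were recorded over the following 1 h. ED50 was the dose preventing tonic convulsions in 50% of treated animals.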

For series [6], the system named is Mus musculus. Put plainly: Anticonvulsant activity against strychnine-induced seizure in C57B/6 mouse at 300 mg/kg. The class given is functional, organism-based. Further details: dose 300 mg/kg. In a few lines:
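Strychnine chlorhydrate in saline (1.2 mg/mL, 1 mL/kg) was given sc as a 100%-convulsant dose after compound pretreatment, with the compound tested at 300 mg/kg. Mice were housed individually and observed for 30 min, recording seizure onset time, number of tonic seizures and lethality.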

Series [7] is filed under the species Mus musculus. The series can be described thus: Anticonvulsant activity against thiosemicarbazide-induced seizure in C57B/6 mouse. The format is functional. In a few lines:
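Thiosemicarbazide 50 mg/kg ip, a fully convulsant dose, was given 1 h after test treatment. Latency and duration of convulsions, plus lethality latency and percentage, were recorded over 2 h 30 min. ED50 was the dose preventing tonic convulsions in 50% of treated animals.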

The species named for series [8] is Mus musculus. Put plainly: Anticonvulsant activity against isoniazid-induced seizure in C57B/6 mouse. The format is functional. In a few lines:
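Isoniazid was given ip at 250 mg/kg, a dose set by a dose–percent effect curve to convulse 100% of animals. Test compounds were given beforehand. ED50 was the dose protecting 50% of animals from tonic convulsions.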

As usually defined, the TD50 is the dose at which the toxic effect under study appears in half of the subjects. As a reminder, the ED50 is the dose that gives a 50% effect, or the effect in half of the subjects. High values mean a need for a large dose, low ones an effect at a small dose.

For the molecule `CCCCCCOc1ccc2c(c1)CCc1nncn1-2`, in the series filed under Mus musculus [1], the “Ratio TD50/ED50” value is given as 2.2. Also, in series [2], the TD50 at 0.5 h was 30.3 mg/kg. In the series on Mus musculus [3], this molecule had an ED50 of 13.5 mg/kg.
For `CCc1nncn1-c1ccc(OCc2ccc3c(c2)OCO3)cc1`, the “Ratio TD50/ED50” value in the series filed under Mus musculus [1] came out at 9.4. The molecule also yielded a TD50 at 0.5 h in series [2] of 189 mg/kg. Also, the 50% effect level in the series on Mus musculus [3] (ED50) was put at a dose of 20.1 mg/kg.
For `CCCCCCOc1ccc(-n2cnnc2CC)cc1`, in that order: 4.7, 62.1 mg/kg and 13.2 mg/kg.
With `CCCCCCCCCCCCOc1ccc(-n2cnnc2CC)cc1`, the ED50 with Mus musculus [3] was more than 100 mg/kg.
In the case of `CCc1nncn1-c1ccc(OCc2ccc(F)cc2)cc1`, the “Ratio TD50/ED50” value in the series listed under Mus musculus [1] worked out at 4. In addition, the TD50 at 0.5 h in series [2] was 91.3 mg/kg. In addition, in the series with Mus musculus [3], it took a dose of 22.8 mg/kg to reach the 50% effect level (ED50).
Consider `CCCOc1ccc(-n2cnnc2CC)cc1`, for which, in the series with Mus musculus [3], the ED50 is more than 100 mg/kg.
`Fc1ccc(COc2ccc3c(c2)CCc2nncn2-3)cc1`: the “Ratio TD50/ED50” value in the series listed under Mus musculus [1] is listed as 4.6. For the same molecule, the TD50 at 0.5 h in series [2] amounted to 54.5 mg/kg. In the series with Mus musculus [3], it took a dose of 11.8 mg/kg to reach the 50% effect level (ED50).
Turning to `CCCCOc1ccc(-n2cnnc2CC)cc1`, the ED50 in the series on Mus musculus [3] is more than 100 mg/kg.
As to `CCc1nncn1-c1ccc(OCc2ccccc2)cc1`, the “Ratio TD50/ED50” value in the series filed under Mus musculus [1] is 4.9. Also, in series [2], the TD50 at 0.5 h is 102 mg/kg. In addition, the 50% effect level in the series on Mus musculus [3] (ED50) was put at a dose of 20.8 mg/kg.
Regarding `CCc1nncn1-c1ccc(OCc2ccccc2F)cc1`, the “Ratio TD50/ED50” value in the series filed under Mus musculus [1] is 2.9. In series [2], the TD50 at 0.5 h worked out at 61.5 mg/kg. The same molecule gave an ED50 in the series on Mus musculus [3] of 21.2 mg/kg.
In the same order, the values of `CCc1nncn1-c1ccc(OCc2c(F)cccc2F)cc1` are 6.9, 109 mg/kg and 15.8 mg/kg.
Turning to `Cc1ccc(COc2ccc3c(c2)CCc2nncn2-3)cc1`, in the series filed under Mus musculus [1], the “Ratio TD50/ED50” value worked out at 3.2. Also, in series [2], the TD50 at 0.5 h came to 65.8 mg/kg. Moreover, the ED50 with Mus musculus [3] came out at 20.5 mg/kg.
On to `CCc1nncn1-c1ccc(OCc2c(Cl)cccc2Cl)cc1`, for which the “Ratio TD50/ED50” value in the series listed under Mus musculus [1] came to 8.3. Moreover, the TD50 at 0.5 h in series [2] was 132 mg/kg. This molecule also registered an ED50 with Mus musculus [3] of 15.8 mg/kg.
For the molecule `CCOc1ccc(-n2cnnc2CC)cc1`, in the series on Mus musculus [3], the median effective dose (ED50) is more than 100 mg/kg.
Regarding `CCCCCCCCOc1ccc(-n2cnnc2CC)cc1`, the ED50 in the series filed under Mus musculus [4] turned out to be 22.8 mg/kg; in the series listed under Mus musculus [5] it was 26.4 mg/kg; in the series on Mus musculus [3] it was 8.8 mg/kg; in the series filed under Mus musculus [7] it was 31.7 mg/kg; in the series listed under Mus musculus [8], 38.1 mg/kg. Also, the “Ratio TD50/ED50” value in the series listed under Mus musculus [1] came to 9.3. Besides, in series [2], the TD50 at 0.5 h was 82.2 mg/kg. Also, in the series on Mus musculus [6], the result was inactive.
For the molecule `CCc1nncn1-c1ccc(OCc2ccccc2Cl)cc1`, in the series listed under Mus musculus [1], the “Ratio TD50/ED50” value amounted to 5.8. In series [2], the TD50 at 0.5 h was 76.1 mg/kg. This molecule also had an ED50 in the series on Mus musculus [3] of 13.2 mg/kg.
In the same order, the values of `CCCCCCCOc1ccc(-n2cnnc2CC)cc1` are 5.5, 45.6 mg/kg and 8.3 mg/kg.
For `CCc1nncn1-c1ccc(OCc2cccc(Cl)c2)cc1`, in that order: 4, 110 mg/kg and 27.4 mg/kg.
In the same order, the values of `CCc1nncn1-c1ccc(OCc2cccc(F)c2)cc1` are 4, 91.2 mg/kg and 22.8 mg/kg.
For `CCc1nncn1-c1ccc(OCc2ccc(C)cc2)cc1`, the “Ratio TD50/ED50” value in the series listed under Mus musculus [1] stood at 4. In series [2], this molecule came in with a TD50 at 0.5 h of 101 mg/kg. Moreover, the ED50 in the series with Mus musculus [3] was 25.5 mg/kg.
As to `CCc1nncn1-c1ccc(OCc2ccc(Cl)cc2)cc1`, the “Ratio TD50/ED50” value in the series listed under Mus musculus [1] amounted to 10.4. Moreover, in series [2], the TD50 at 0.5 h stood at 137 mg/kg. In addition, the ED50 in the series on Mus musculus [3] was 19.7 mg/kg.
Consider `CCc1nncn1-c1ccc(OCc2ccc(OC)cc2)cc1`, for which the “Ratio TD50/ED50” value in the series listed under Mus musculus [1] came out at 8.3. Besides, in series [2], the TD50 at 0.5 h is 132 mg/kg. Further, the ED50 in the series on Mus musculus [3] was 15.8 mg/kg.
As for `c1ccc(COc2ccc3c(c2)CCc2nncn2-3)cc1`, in the series filed under Mus musculus [1], the “Ratio TD50/ED50” value was 3.5. The molecule also displayed a TD50 at 0.5 h in series [2] of 61.4 mg/kg. This molecule also returned an ED50 with Mus musculus [3] of 17.3 mg/kg.
